Results reported in ChEMBL document CHEMBL1135644, “Effect of spermine conjugation on the cytotoxicity and cellular transport of acridine” (J Med Chem, 2002).

Legend:
L1210 [1] = test: In vitro 25% cell growth inhibition by the compound in L1210 cells with 5 mM DFMO addition; assay type: functional; conditions: Mus musculus
Outline: (§1)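 L1210 cells were seeded at 5 × 10^4 cells/mL, and conjugate plus 5 mM DFMO were added at seeding with 2 mM aminoguanidine present. After 48 h, growth was read by MTT at 540 nm relative to DFMO-only controls.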

CHO-MG [2] = test: Cellular uptake of conjugates in CHO-MG cells at a concentration of 2 uM (+/-15% SEM); assay type: functional, cell-based; conditions: Cricetulus griseus
Outline: (§2)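 Conjugates added 24 h after seeding (1 × 10^5 cells/mL, RPMI 1640 with 10% FCS and 2 mM aminoguanidine; proline added for CHO-MG) and left for 24 h. Cells were washed in 0.14 M NaCl, sonicated in 0.2 N HClO4/2 M NaCl and held 16 h at 4 °C. Conjugate in the supernatant was measured by fluorimetry against standards and expressed per mg protein (Folin). Mean of three determinations (±15%).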

L1210 [3] = test: Cellular uptake of conjugates in L1210 cells pretreated with 5 mM DFMO at a concentration of 2 uM (+/-15% SEM); assay type: functional, cell-based; conditions: Mus musculus
Outline: (§3)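 L1210 cells were seeded at 10^5 cells/mL in medium with 5 mM DFMO, and conjugates were added 24 h later. Cells were harvested after a further 24 h, extracted in 0.2 N HClO4/2 M NaCl and assayed by fluorimetry, expressed per mg protein. Mean of three determinations (±15%).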

CHO-MG [4] = test: In vitro 25% cell growth inhibition by the compound in CHO-MG cells; assay type: functional, Cricetulus griseus
Outline: (§4)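 CHO or CHO-MG cells were trypsinized and plated singly at 2 × 10^3 cells/mL in RPMI 1640/10% FCS with 2 mM aminoguanidine (proline for CHO-MG). Conjugates were added after overnight incubation, with 48 h exposure. Growth was read by MTT formazan absorbance at 540 nm relative to untreated controls. The value is the concentration giving 25% or 50% growth inhibition.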

L1210 [5] = test: Cellular uptake of conjugates in L1210 cells (control) at a concentration of 0.5 uM (+/-15% SEM); assay type: functional, cell-based; conditions: Mus musculus
Outline: (§5)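 L1210 cells were seeded at 2 × 10^5 cells/mL with conjugate added at seeding, in medium containing 2 mM aminoguanidine, and cultured 24 h. Washed cells were extracted in 0.2 N HClO4/2 M NaCl for 16 h at 4 °C. Intracellular conjugate was quantified by fluorimetry and expressed as nmol/mg protein. Mean of three determinations (±15%).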

CHO-MG [6] = test: In vitro 25% cell growth inhibition by the compound in CHO-MG cells with 5 mM DFMO addition; assay type: functional; conditions: Cricetulus griseus
Outline: (§6)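 CHO or CHO-MG cells were plated at 2 × 10^3 cells/mL and incubated overnight. Conjugates and 5 mM DFMO were then added together, with 2 mM aminoguanidine present, for 48 h. MTT absorbance at 540 nm was expressed relative to DFMO-treated controls. The value is the concentration inhibiting growth 25% or 50%.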

L1210 [7] = test: Cellular uptake of conjugates in L1210 cells pretreated with 5 mM DFMO at a concentration of 0.5 uM (+/-15% SEM); assay type: functional, cell-based; conditions: Mus musculus; outline: as §3
L1210 [8] = test: In vitro 25% cell growth inhibition by the compound in L1210 cells; assay type: functional; conditions: Mus musculus
Outline: (§7)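 L1210 cells were seeded at 5 × 10^4 cells/mL with conjugate added at seeding, in medium with 2 mM aminoguanidine, for 48 h exposure. Growth was measured by MTT absorbance at 540 nm relative to untreated controls.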

CHO [9] = test: Cellular uptake of conjugates in CHO cells at a concentration of 10 uM (+/-15% SEM); assay type: functional, cell-based; conditions: Cricetulus griseus; outline: as §2
L1210 [10] = test: In vitro 50% cell growth inhibition by the compound in L1210 cells; assay type: functional, cell-based; conditions: Mus musculus; outline: as §7
L1210 [11] = test: Cellular uptake of conjugates in L1210 cells (control) at a concentration of 2 uM (+/-15% SEM); assay type: functional, cell-based; conditions: Mus musculus; outline: as §5
L1210 [12] = test: Cellular uptake of conjugates in L1210 cells pretreated with 5 mM DFMO at a concentration of 10 uM (+/-15% SEM); assay type: functional, cell-based; conditions: Mus musculus; outline: as §3
CHO [13] = test: In vitro 25% cell growth inhibition by the compound in CHO cells with 5 mM DFMO addition; assay type: functional; conditions: Cricetulus griseus; outline: as §6
L1210 [14] = test: Cellular uptake of conjugates in L1210 cells in presence of 500 uM SPD at a concentration of 10 uM (+/-15% SEM); assay type: functional, cell-based; conditions: Mus musculus
Outline: (§8)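 Same as the L1210 uptake assay: seeded at 2 × 10^5 cells/mL, conjugate plus 500 μM spermidine added together at seeding, 24 h exposure. Extraction in HClO4/NaCl, fluorimetric quantitation, normalized to protein. Mean of three determinations (±15%).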

CHO-MG [15] = test: Cellular uptake of conjugates in CHO-MG cells at a concentration of 10 uM (+/-15% SEM); assay type: functional, cell-based; conditions: Cricetulus griseus; outline: as §2
CHO [16] = test: In vitro 50% cell growth inhibition by the compound in CHO cells; assay type: functional, cell-based; conditions: Cricetulus griseus; outline: as §4
CHO-MG [17] = test: In vitro 50% cell growth inhibition by the compound in CHO-MG cells; assay type: functional, cell-based; conditions: Cricetulus griseus; outline: as §4
L1210 [18] = test: Inhibition of [14C]SPD uptake by the compound in 5 min initial rate transport assay in L1210 cells; assay type: functional, cell-based, Mus musculus
[19] = Ratio of cellular uptake in CHO cells to that of CHO-MG cells 2 uM; assay type: functional
L1210 [20] = test: In vitro 50% cell growth inhibition by the compound in L1210 cells with 5 mM DFMO addition; assay type: functional, cell-based; conditions: Mus musculus; outline: as §1
CHO [21] = test: Cellular uptake of conjugates in CHO cells at a concentration of 2 uM (+/-15% SEM); assay type: functional, cell-based; conditions: Cricetulus griseus; outline: as §2
L1210 [22] = test: Cellular uptake of conjugates in L1210 cells (control) at a concentration of 10 uM (+/-15% SEM); assay type: functional, cell-based; conditions: Mus musculus; outline: as §5
CHO [23] = test: In vitro 25% cell growth inhibition by the compound in CHO cells; assay type: functional; conditions: Cricetulus griseus; outline: as §4
L1210 [24] = test: Cellular uptake of conjugates in L1210 cells in presence of 500 uM SPD at a concentration of 0.5 uM (+/-15% SEM); assay type: functional, cell-based; conditions: Mus musculus; outline: as §8
CHO [25] = test: In vitro 50% cell growth inhibition by the co mpound in CHO cells with 5 mM DFMO addition; assay type: functional, cell-based; conditions: Cricetulus griseus; outline: as §6
CHO-MG [26] = test: In vitro 50% cell growth inhibition by the compound in CHO-MG cells with 5 mM DFMO addition; assay type: functional, cell-based; conditions: Cricetulus griseus; outline: as §6
[27] = Ratio of cellular uptake in CHO cells to that of CHO-MG cells at 10 uM; assay type: functional
Nucleic Acid = test: Drug concentration required to produce 50% inhibition of fluorescence bound ethidium to CT-DNA (1.26:1) (+/-SEM 5%); assay type: functional; conditions: Bos taurus
Outline: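 Ethidium displacement: 1 μM CT-DNA with 1.26 μM ethidium bromide; conjugate stock added serially. Fluorescence was read at excitation 546 nm and emission 595 nm. The value is the conjugate concentration cutting DNA-bound ethidium fluorescence by 50%. Mean of three determinations (±5%).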

L1210 [28] = test: Cellular uptake of conjugates in L1210 cells in presence of 500 uM SPD at a concentration of 2 uM (+/-15% SEM); assay type: functional, cell-based; conditions: Mus musculus; outline: as §8
L1210 [29] = test: Cellular uptake of conjugates in L1210 cells (control) at a concentration of 5 uM (+/-15% SEM); assay type: functional, cell-based; conditions: Mus musculus; outline: as §5
CHO [30] = test: Cellular uptake of conjugates in CHO cells at a concentration of 2.5 uM (+/-15% SEM); assay type: functional, cell-based; conditions: Cricetulus griseus; outline: as §2
CHO-MG [31] = test: Cellular uptake of conjugates in CHO-MG cells at a concentration of 2.5 uM (+/-15% SEM); assay type: functional, cell-based; conditions: Cricetulus griseus; outline: as §2
CHO [32] = test: In vitro 50% cell growth inhibition by the compound in CHO cells (control); assay type: functional, cell-based; conditions: Cricetulus griseus; outline: as §4
CHO-MG [33] = test: In vitro 50% cell growth inhibition by the compound in CHO-MG cells (control); assay type: functional, cell-based; conditions: Cricetulus griseus; outline: as §4
L1210 [34] = test: In vitro 50% cell growth inhibition by the compound in L1210 cells (control) with 5 mM DFMO addition; assay type: functional, cell-based; conditions: Mus musculus; outline: as §1
[35] = Ratio of cellular uptake in CHO cells to that of CHO-MG cells at 2.5 uM; assay type: functional
L1210 [36] = test: Cellular uptake of conjugates in L1210 cells in presence of 500 uM SPD at a concentration of 5 uM (+/-15% SEM); assay type: functional, cell-based; conditions: Mus musculus; outline: as §8
CHO-MG [37] = test: Cellular uptake of conjugates in CHO-MG cells at a concentration of 1.25 uM (+/-15% SEM); assay type: functional, cell-based; outline: as §2
[38] = Ratio of cellular uptake in CHO cells to that of CHO-MG cells at 1.25 uM; assay type: functional
CHO [39] = test: Cellular uptake of conjugates in CHO cells at a concentration of 1.25 uM (+/-15% SEM); assay type: functional, cell-based; conditions: Cricetulus griseus; outline: as §2
CHO [40] = test: Cellular uptake of conjugates in CHO cells at a concentration of 0.5 uM (+/-15% SEM); assay type: functional, cell-based; conditions: Cricetulus griseus; outline: as §2
[41] = Ratio of cellular uptake in CHO cells to that of CHO-MG cells.; assay type: functional
CHO-MG [42] = test: Cellular uptake of conjugates in CHO-MG cells at a concentration of 0.5 uM (+/-15% SEM); assay type: functional, cell-based; conditions: Cricetulus griseus; outline: as §2

Structure (SMILES)	IC25 (L1210 [1]) [µM]	Uptake (nM (mg of protein)-1) (L1210 [3])	IC25 (L1210 [8]) [µM]	Uptake (nM (mg of protein)-1) (CHO [9])	IC50 (L1210 [10]) [µM]	Uptake (nM (mg of protein)-1) (L1210 [11])	Uptake (nM (mg of protein)-1) (L1210 [12])	Uptake (nM (mg of protein)-1) (L1210 [14])	Uptake (nM (mg of protein)-1) (CHO-MG [15])	IC50 (CHO [16]) [µM]	IC50 (CHO-MG [17]) [µM]	Ki (L1210 [18]) [µM]	IC50 (L1210 [20]) [µM]	Uptake (nM (mg of protein)-1) (L1210 [22])	Ratio [27]	Concentration for 50% ethidium displacement from DNA (C50) (Nucleic Acid) [nM]	also measured
Cl.NCCCNCCCCNCCCNCCCCCNC(=O)c1c2ccccc2nc2ccccc12	0.1	0.217	22	0.125	41	0.064	0.631	0.262	0.112	25	31	0.097	6.6	0.279	1.1	120	Uptake (nM (mg of protein)-1) (CHO-MG [2]): 0.032; IC25 (CHO-MG [4]): 10.5 µM; Uptake (nM (mg of protein)-1) (L1210 [5]): 0.033; IC25 (CHO-MG [6]): 6 µM; Uptake (nM (mg of protein)-1) (L1210 [7]): 0.113; IC25 (CHO [13]): 0.025 µM; Ratio [19]: 1.1; Uptake (nM (mg of protein)-1) (CHO [21]): 0.034; IC25 (CHO [23]): 10.8 µM; Uptake (nM (mg of protein)-1) (L1210 [24]): 0.016; IC50 (CHO [25]): 2 µM; IC50 (CHO-MG [26]): 23 µM; Uptake (nM (mg of protein)-1) (L1210 [28]): 0.049
Cl.NCCCNCCCCNCCCNCCCNC(=O)c1c2ccccc2nc2ccccc12	0.09	–	22	0.1	43	–	0.587	0.221	0.108	–	–	0.097	–	0.239	0.93	120	Uptake (nM (mg of protein)-1) (L1210 [29]): 0.086; Uptake (nM (mg of protein)-1) (CHO [30]): 0.014; Uptake (nM (mg of protein)-1) (CHO-MG [31]): 0.017; IC50 (CHO [32]): 30 µM; IC50 (CHO-MG [33]): 35 µM; IC50 (L1210 [34]): 2.2 µM; Ratio [35]: 0.83; Uptake (nM (mg of protein)-1) (L1210 [36]): 0.073
Cl.NCCCNCCCCNCCCNCCCCNC(=O)c1c2ccccc2nc2ccccc12	0.16	–	10	0.183	18	–	0.85	–	0.172	17	21	0.083	2.2	0.561	1.1	120	Uptake (nM (mg of protein)-1) (CHO-MG [37]): 0.013; Ratio [38]: 1.4; Uptake (nM (mg of protein)-1) (CHO [39]): 0.018
Cl.NCCCNCCCCNCCCNCCCCCNc1c2ccccc2nc2ccccc12	0.2	1.06	0.4	–	1.4	0.51	–	–	–	1	4	0.135	0.7	–	–	110	Uptake (nM (mg of protein)-1) (CHO [40]): 0.21; Ratio [41]: 3.4; Uptake (nM (mg of protein)-1) (CHO-MG [42]): 0.061
